This is an account of results in ChEMBL document CHEMBL4725483, “Simultaneous Inhibition of SIRT2 Deacetylase and Defatty-Acylase Activities via a PROTAC Strategy” (ACS Med Chem Lett, 2020).

Calls of active or inactive are those of the source. The rule behind the calls is not given here.

Experiment [1] deals with T1, Protein cereblon/NAD-dependent protein deacetylase sirtuin-2 (Homo sapiens) (UniProt Q8IXJ6+Q96SW2). The experiment in a line: Protac activity at CRBN/SIRT2 in human BT549 cells assessed as SIRT2 degradation at 5 to 10 uM after 48 hrs by immunoblot analysis. The class given is cell-based. The following applies: BT-549, dose microM 5-10, time 48.0 hrs. The procedure, abridged: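 Cells exposed to compound at the indicated concentrations for 48 h. SIRT1, SIRT2 and SIRT3 levels were read by immunoblot.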
T1 sequence (Q8IXJ6 whole entry, looked up): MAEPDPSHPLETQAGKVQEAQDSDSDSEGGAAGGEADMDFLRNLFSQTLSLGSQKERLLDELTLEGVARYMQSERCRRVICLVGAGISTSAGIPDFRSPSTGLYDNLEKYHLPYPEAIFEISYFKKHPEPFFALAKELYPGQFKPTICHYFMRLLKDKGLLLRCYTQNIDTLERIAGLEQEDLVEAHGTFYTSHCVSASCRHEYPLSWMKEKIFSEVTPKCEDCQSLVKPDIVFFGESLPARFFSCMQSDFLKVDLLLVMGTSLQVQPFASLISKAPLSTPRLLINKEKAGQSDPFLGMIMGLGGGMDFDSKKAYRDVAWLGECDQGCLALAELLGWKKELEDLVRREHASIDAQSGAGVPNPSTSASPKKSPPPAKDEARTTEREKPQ
T1 sequence (Q96SW2 whole entry, looked up): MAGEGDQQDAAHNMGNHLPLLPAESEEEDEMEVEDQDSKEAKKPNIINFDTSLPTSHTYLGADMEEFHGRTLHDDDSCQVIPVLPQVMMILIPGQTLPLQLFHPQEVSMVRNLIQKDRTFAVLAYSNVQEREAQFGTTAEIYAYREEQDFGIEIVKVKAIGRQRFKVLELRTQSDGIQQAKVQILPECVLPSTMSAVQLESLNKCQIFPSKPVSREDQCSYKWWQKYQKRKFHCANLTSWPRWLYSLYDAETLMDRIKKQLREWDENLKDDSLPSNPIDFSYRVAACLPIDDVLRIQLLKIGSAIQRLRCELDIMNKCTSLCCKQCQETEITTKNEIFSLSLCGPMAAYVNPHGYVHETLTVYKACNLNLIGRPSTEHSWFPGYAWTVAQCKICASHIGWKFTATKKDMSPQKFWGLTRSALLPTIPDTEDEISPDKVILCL
(In general: Immunoblotting shows a protein as a band on a membrane.)

Experiment [2] addresses T1, Protein cereblon/NAD-dependent protein deacetylase sirtuin-2 (Homo sapiens). The experiment in a line: Protac activity at CRBN/SIRT2 in human HEK293T cells stably expressing flag-tagged K-Ras4a assessed as inhibition of SIRT2 defatty-acylation at 1 uM incubated for 42 hrs followed by Alkyne-14 addition and measured after 6 hrs by immunoprecipitation based assay. The class given is cell-based. The following applies: HEK-293T. The procedure, abridged: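 HEK 293T cells stably expressing Flag-K-Ras4a-G12V were treated with 1 μM compound for 42 h, then labelled with 50 μM Alk-14 for 6 h more. Flag-K-Ras4a was immunoprecipitated and a fluorescent dye attached by click chemistry. NH2OH was applied to strip cysteine fatty acylation, and lysine fatty acylation was measured by in-gel fluorescence and quantified relative to DMSO.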

The target of experiment [3] is Protein cereblon/NAD-dependent protein deacetylase sirtuin-3, mitochondrial (Homo sapiens) (UniProt Q9NTG7+Q96SW2). The experiment in a line: Protac activity at CRBN/SIRT3 in human HEK293T cells stably expressing flag-tagged K-Ras4a-G12V assessed as inhibition of SIRT2 defatty-acylation at 1 uM incubated for 48 hrs by immunoblot analysis. To be noted: HEK-293T. The class given is cell-based. Put shortly: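 HEK 293T cells stably overexpressing Flag-tagged K-Ras4a-G12V (confirmed by pan-Ras blot) were exposed to 1 μM compound for 48 h. SIRT1, SIRT2 and SIRT3 levels were then read by immunoblot.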
Chain of Protein cereblon/NAD-dependent protein deacetylase sirtuin-3, mitochondrial (Homo sapiens) (Q96SW2 whole entry, looked up): as above
Chain of Protein cereblon/NAD-dependent protein deacetylase sirtuin-3, mitochondrial (Homo sapiens) (Q9NTG7 whole entry, looked up): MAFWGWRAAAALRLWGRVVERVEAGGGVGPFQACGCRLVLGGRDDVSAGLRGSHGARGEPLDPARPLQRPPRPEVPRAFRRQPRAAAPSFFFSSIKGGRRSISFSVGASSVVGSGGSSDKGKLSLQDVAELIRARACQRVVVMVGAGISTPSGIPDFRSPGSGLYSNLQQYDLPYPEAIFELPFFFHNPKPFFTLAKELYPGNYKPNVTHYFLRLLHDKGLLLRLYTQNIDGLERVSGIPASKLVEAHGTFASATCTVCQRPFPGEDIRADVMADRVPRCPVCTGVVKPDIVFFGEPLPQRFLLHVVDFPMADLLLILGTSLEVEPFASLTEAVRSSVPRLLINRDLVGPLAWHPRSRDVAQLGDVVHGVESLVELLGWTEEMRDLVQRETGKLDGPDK

Experiment [4] has as its system MCF7. In words: Cytotoxicity against human MCF7 cells assessed as reduction in cell viability after 72 hrs. The class given is functional, cell-based. The procedure, abridged: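 Cells incubated with compound or thalidomide for 72 h; cell viability read out at the end of exposure.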

With `CCCCCCCCCCCCCC(=S)NCCCC[C@H](NC(=O)CCOCCOCCOCCOCCNc1cccc2c1C(=O)N(C1CCC(=O)NC1=O)C2=O)C(=O)Nc1ccccc1` (some centres undefined), the result in experiment [1], in experiment [2] and in experiment [4] was Active. In addition, the outcome in experiment [3] was inactive.
